Changes are numbered by the printed parent chain.
What was measured:
Staphylococcus aureus = assay: Inhibition of penicillin-resistant Staphylococcus aureus PBP2a assessed as residual activity at 1 mM incubated for 4 hrs prior to prior to fluoresceyl-ampicillin labelling measured after 20 mins by SDS-PAGE analysis
[1] = target: T1, Penicillin-binding protein 2X (Streptococcus pneumoniae R6) (UniProt P59676); assay: Inhibition of penicillin-sensitive Streptococcus pneumoniae R6 PBP2x using S2d as substrate assessed as residual activity at 1 mM incubated for 60 mins prior to substrate addition by DTNB-based spectrophotometry
T1 sequence (whole entry): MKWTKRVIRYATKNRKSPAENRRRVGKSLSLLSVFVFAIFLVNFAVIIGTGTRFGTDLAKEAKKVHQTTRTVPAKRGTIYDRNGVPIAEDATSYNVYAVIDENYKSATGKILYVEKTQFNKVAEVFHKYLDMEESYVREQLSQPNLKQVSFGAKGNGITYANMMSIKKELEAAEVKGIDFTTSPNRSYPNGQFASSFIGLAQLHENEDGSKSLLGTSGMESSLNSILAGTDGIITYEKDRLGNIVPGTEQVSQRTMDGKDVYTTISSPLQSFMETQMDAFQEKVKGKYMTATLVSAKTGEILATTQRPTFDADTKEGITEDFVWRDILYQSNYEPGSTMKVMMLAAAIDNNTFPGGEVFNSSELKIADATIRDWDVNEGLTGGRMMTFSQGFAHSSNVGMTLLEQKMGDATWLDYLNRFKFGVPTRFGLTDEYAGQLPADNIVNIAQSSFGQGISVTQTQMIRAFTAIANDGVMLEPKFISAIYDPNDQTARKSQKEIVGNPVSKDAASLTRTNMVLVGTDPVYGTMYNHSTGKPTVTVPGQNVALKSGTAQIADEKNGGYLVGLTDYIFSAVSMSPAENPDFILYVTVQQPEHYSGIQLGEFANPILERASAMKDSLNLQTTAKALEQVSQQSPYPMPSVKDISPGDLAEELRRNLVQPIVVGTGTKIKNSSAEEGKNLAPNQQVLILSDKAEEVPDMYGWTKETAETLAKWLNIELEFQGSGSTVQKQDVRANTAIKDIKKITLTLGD
Method in brief: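 S. pneumoniae PBP2x-R6, 0.09 µM, pre-incubated with inhibitor in 10 mM sodium phosphate pH 7.0 with 0.01 mg/mL BSA, 60 min, 25 °C; 1% DMF final. S2d (1 mM) plus DTNB (1 mM) then added; residual activity taken from initial hydrolysis rate at 412 nm, corrected for spontaneous hydrolysis; triplicates, six no-inhibitor controls per plate.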

Streptococcus pneumoniae [2] = assay: Inhibition of Streptococcus pneumoniae PBP1b using PATP thioester as substrate assessed as residual activity at 100 uM incubated for 60 mins prior to substrate addition by DNTB-based spectrophotometry in the presence of triton X 100
Method in brief: (§1)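 Assay B: S. pneumoniae PBP1b (0.2 µM) pre-incubated with inhibitor 60 min at 25 °C in 10 mM sodium phosphate pH 7.0, 100 mM D-alanine, 0.01 mg/mL BSA, 0.01% Triton X-100. Residual activity from initial rates of PATP thioester (5 mM) hydrolysis with DTNB (1.0 mM); IC50 by non-linear regression of residual activity across concentrations.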

Enterococcus faecium = assay: Inhibition of penicillin-resistant Enterococcus faecium PBP5fm assessed as residual activity at 1 mM incubated for 4 hrs prior to prior to fluoresceyl-ampicillin labelling measured after 20 mins by SDS-PAGE analysis
[3] = target: T2, Penicillin-binding protein 2x (Streptococcus pneumoniae serotype 4 (strain ATCC BAA-334 / TIGR4)) (UniProt P14677); assay: Inhibition of penicillin-resistant Streptococcus pneumoniae 5204 PBP2x using S2d as substrate assessed as residual activity at 1 mM incubated for 4 hrs prior to substrate addition by DNTB-based spectrophotometry
T2 sequence (whole entry): T1 sequence (whole entry) with M385T

Streptococcus pneumoniae [4] = assay: Inhibition of Streptococcus pneumoniae PBP1b assessed as residual activity at 1mM incubated for 60 mins prior to fluoresceyl-ampicillin labelling measured after 20 mins by SDS-PAGE analysis in the presence of triton X 100
Method in brief: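 Assay A: purified S. pneumoniae PBP1b (0.7 µM) pre-incubated with inhibitor in 10 mM sodium phosphate pH 7.0, 60 min, 25 °C, 0.01% Triton X-100. Remaining active enzyme labelled with fluoresceyl-ampicillin (10 µM), 20 min; reaction stopped, run on SDS-PAGE, fluorescence of the band quantified as residual activity.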

[5] = target: D-alanyl-D-alanine carboxypeptidase (Actinomadura sp. R39) (UniProt P39045); assay: Inhibition of Actinomadura sp. R39 PBP using S2d as substrate assessed as residual activity at 1 mM incubated for 60 mins prior to substrate addition by DTNB-based spectrophotometry
Method in brief: (§2)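 R39 (Actinomadura, prepared per Granier), 3.5 nM, pre-incubated with inhibitor 60 min at 25 °C in 10 mM sodium phosphate pH 7.2, 100 mM NaCl, 100 mM D-alanine, 0.01 mg/mL BSA; inhibitors from DMF stock, 1% DMF final. Residual activity from initial rate of S2d (1 mM) hydrolysis with DTNB (1 mM), read at 412 nm, corrected for spontaneous hydrolysis; triplicates, uninhibited control six replicates per plate.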

[6] = target: T3, Penicillin-binding protein 2X (Streptococcus pneumoniae R6, UniProt P59676); assay: Inhibition of penicillin-sensitive Streptococcus pneumoniae R6 PBP2x using S2d as substrate incubated for 60 mins prior to substrate addition by DTNB-based spectrophotometry
T3 sequence (P59676 whole entry): T1 sequence (whole entry)
Method in brief: (§3)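 PBP purified per earlier method. Pre-incubation: enzyme with inhibitor (DMF stock, 1% DMF final) at 25 °C for 60 min. Buffer for R39 (3.5 nM): 10 mM sodium phosphate pH 7.2, 100 mM NaCl, 100 mM D-alanine, 0.01 mg/mL BSA. Buffer for PBP2xR6: 10 mM sodium phosphate pH 7.0, 0.01 mg/mL BSA. S2d (1 mM) and DTNB (1 mM) then added. Initial hydrolysis rate read at 412 nm. Triplicates. IC50 by non-linear regression of residual activity over a concentration range, with 0.01% Triton X-100.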

[7] = target: T4, D-alanyl-D-alanine carboxypeptidase (Actinomadura sp. R39, UniProt P39045); assay: Inhibition of Actinomadura sp. R39 PBP using S2d as substrate incubated for 60 mins prior to substrate addition by DTNB-based spectrophotometry
Method in brief: as §3

[8] = Inhibition of Streptococcus pneumoniae PBP1b using PATP thioester as substrate incubated for 60 mins prior to substrate addition by DNTB-based spectrophotometry in the presence of triton X 100
Method in brief: as §1

[9] = target: T2, Penicillin-binding protein 2x (Streptococcus pneumoniae serotype 4 (strain ATCC BAA-334 / TIGR4)); assay: Inhibition of penicillin-resistant Streptococcus pneumoniae 5204 PBP2x using S2d as substrate assessed as residual activity at 1 mM incubated for 4 hrs prior to substrate addition by DNTB-based spectrophotometry in the presence of triton X 100
[10] = target: T4, D-alanyl-D-alanine carboxypeptidase; assay: Binding affinity to Actinomadura sp. R39 PBP
Streptococcus pneumoniae [11] = assay: Inhibition of Streptococcus pneumoniae PBP1b using PATP thioester as substrate assessed as residual activity at 1 mM incubated for 60 mins prior to substrate addition by DNTB-based spectrophotometry in the presence of triton X 100
Method in brief: as §1

[12] = target: T1, Penicillin-binding protein 2X (Streptococcus pneumoniae R6); assay: Inhibition of penicillin-sensitive Streptococcus pneumoniae R6 PBP2x using S2d as substrate assessed as residual activity at 1 mM incubated for 60 mins prior to substrate addition by DTNB-based spectrophotometry in presence of triton X 100
Method in brief: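 PBP2xR6 (0.09 µM) pre-incubated with inhibitor for 60 min at 25 °C in 10 mM sodium phosphate pH 7.0, 0.01 mg/mL BSA, with 0.01% Triton X-100. 1% DMF final. S2d (1 mM) and DTNB (1 mM) then added. Initial hydrolysis rate read at 412 nm. Triplicates. Uninhibited activity from six replicates per plate.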

[13] = target: D-alanyl-D-alanine carboxypeptidase (Actinomadura sp. R39) (UniProt P39045); assay: Inhibition of Actinomadura sp. R39 PBP using S2d as substrate assessed as residual activity at 1 mM incubated for 60 mins prior to substrate addition by DTNB-based spectrophotometry in presence of triton X 100
Method in brief: as §2

T4 sequence (P39045 whole entry): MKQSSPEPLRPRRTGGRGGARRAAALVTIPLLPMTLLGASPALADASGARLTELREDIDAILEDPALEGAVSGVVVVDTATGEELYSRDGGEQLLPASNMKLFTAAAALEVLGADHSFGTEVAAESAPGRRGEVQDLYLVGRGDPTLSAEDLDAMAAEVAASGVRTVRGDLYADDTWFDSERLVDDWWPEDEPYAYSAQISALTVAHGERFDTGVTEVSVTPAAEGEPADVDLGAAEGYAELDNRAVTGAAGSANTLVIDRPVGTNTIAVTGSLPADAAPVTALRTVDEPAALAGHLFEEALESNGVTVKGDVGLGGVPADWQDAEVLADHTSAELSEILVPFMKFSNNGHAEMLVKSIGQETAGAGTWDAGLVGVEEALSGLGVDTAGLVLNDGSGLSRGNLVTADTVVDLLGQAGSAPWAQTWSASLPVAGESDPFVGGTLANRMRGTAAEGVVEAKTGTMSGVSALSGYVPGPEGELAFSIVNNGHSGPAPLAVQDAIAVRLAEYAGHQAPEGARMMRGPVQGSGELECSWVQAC
Chain of D-alanyl-D-alanine carboxypeptidase (Actinomadura sp. R39) (P39045 whole entry): as above

Structure (SMILES) | Activity (Staphylococcus aureus) [%] | Activity [1] [%] | Activity (Streptococcus pneumoniae [2]) [%] | Activity (Enterococcus faecium) [%] | Activity [3] [%] | Activity (Streptococcus pneumoniae [4]) [%] | Activity [5] [%] | IC50 [6] [µM] | IC50 [7] [µM] | IC50 [8] [µM] | Activity [9] [%] | Ki [10] [µM] | Activity (Streptococcus pneumoniae [11]) [%] | Activity [12] [%] | Activity [13] [%]
COc1ccc(C(=O)NCB(O)O)cc1 | 92 | 81 | 82 | 81 | 94 | 38 | 50 | – | – | – | – | – | – | – | –
O=C(NCB(O)O)c1ccccc1C(F)(F)F | – | 44 | – | – | 109 | 69 | 5 | 481 | 15 | – | – | – | – | – | –
O=C(NCB(O)O)c1ccc(Cl)cc1 | 100 | 89 | 70 | 93 | 101 | 29 | 73 | – | – | – | – | – | – | – | –
COc1cccc(OC)c1C(=O)NCC(=O)O | – | – | – | – | – | – | 87 | – | – | – | – | – | – | – | –
O=C(NCB(O)O)c1c(F)cccc1F | 91 | 40 | 7 | 88 | – | – | 6 | 906 | 35 | 7 | 86 | – | – | – | –
O=C(CCC1CCCC1)NCB(O)O | 100 | 79 | – | 85 | – | 59 | 71 | – | – | – | 98 | – | – | – | –
O=C(Cc1ccccc1)NCB(O)O | 90 | 57 | – | 83 | – | – | 29 | – | 320 | – | 97 | 125 | 56 | – | –
COc1ccccc1C(=O)NCB(O)O | – | 86 | 67 | – | 99 | – | 43 | – | – | – | – | – | 1 | – | –
O=C(NCB(O)O)c1ccccc1[N+](=O)[O-] | 92 | – | 24 | 88 | – | – | – | 138 | 0.6 | – | 108 | 0.36 | – | 21 | 0
COc1ccc(C(=O)NCB(O)O)cc1OC | 75 | 82 | – | 78 | – | 90 | 81 | – | – | – | 98 | – | – | – | –
NCB(O)O | – | – | – | – | – | – | 99 | – | – | – | – | – | – | – | –
COc1ccc(C(=O)NCB(O)O)c(OC)c1 | 91 | – | 76 | 86 | – | 18 | – | – | – | – | 97 | – | – | 69 | 69
O=C(NCB(O)O)c1cccs1 | – | – | – | – | – | – | – | – | – | – | – | – | – | 66 | 73
O=C(Cc1ccccc1Cl)NCB(O)O | 77 | 26 | 96 | 88 | 90 | 24 | 57 | 649 | – | – | – | – | – | – | –
CC(=O)NCB(O)O | – | 100 | – | – | 97 | – | 74 | – | – | – | – | – | 87 | – | –
O=C(Cc1ccccc1[N+](=O)[O-])NCB(O)O | 85 | 31 | 52 | 84 | 86 | – | 52 | 339 | – | – | – | – | – | – | –
O=C(NCB(O)O)c1ccccc1Cl | 81 | – | 20 | 97 | – | – | – | 262 | 85 | – | 70 | 42 | – | 31 | 15
O=C(NCB(O)O)c1ccccc1 | 81 | 78 | – | 79 | 81 | 56 | – | – | – | – | – | – | – | – | 80
O=C(Cc1ccc(Cl)cc1)NCB(O)O | 89 | 32 | 69 | 88 | – | 20 | 71 | 376 | – | – | 82 | – | – | – | –
O=C(NCB(O)O)c1ccccc1F | 88 | 56 | 14 | 83 | – | – | 30 | – | 505 | – | 106 | – | – | – | –
